TAAR1 agonist = human TAAR1 agonism; activation, % at 3 µM; CHO RD-HGA16 TAAR1, Fluo-8 calcium fluorescence; vehicle wells 0%, saturating PEA agonist 100%; 0.99% of 360,000 active;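 active = activation above the mean activation of all test compounds in the run plus 3 SD, cut at about 38% in these data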
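Benchmarks: low control DMSO, high control PEA (EC100); System: CHO RD-HGA16 cells carrying human TAAR1 plus Gα16; Detection: Fluo-8 fluorescence, 5 s baseline then 140 s kinetic read; Schedule: 17-24 h plating, Fluo-8 75 min 37 °C, 30 min RT; Read-out basis: % activation from peak over basal fluorescence ratio, DMSO-to-PEA scaled.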
OXTR agonist = agonists of human oxytocin receptor. CHO-OTR cells, Fluo-8 calcium fluorescence; normalized: DMSO 0%, oxytocin 100%. activation, % at 3 µM. 0.32% of 320,000 active. AID 2435;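 active = activation above the mean of all tested compounds plus 3 SD, cutoff set per screening run, cut at about 20% in these data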;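 also: peak over basal fluorescence ratio from a 100 s FLIPR kinetic read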
OXTR potentiator = potentiates the human oxytocin receptor response | P30559 | CHO-OTR cells, Fluo-8 calcium fluorescence, potentiator mode; 0% = oxytocin EC15, 100% = EC100 | activation, % at 3 µM | 0.061% of 320,000 active | AID 2445;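 active = activation above that plate's cutoff, the mean activation of tested compounds plus 3 SD, cut at about 6.6% in these data, passing the limit was not always enough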
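assay system = CHO-OTR cells, human receptor | schedule = compound 6 min at room temperature before oxytocin, 100 s read | detection = Fluo-8 intracellular calcium fluorescence, ex 470-495, em 515-575 nm | evaluation = normalized max/min fluorescence ratio, % activation | control set = EC15 oxytocin alone as 0%, 75 nM oxytocin (EC100) as 100%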
TAAR1 antagonist = antagonists of human TAAR1. inhibition, % at 3 µM. 1.5% of 360,000 active. Q96RJ0. AID 624466. CHO RD-HGA16 TAAR1, Fluo-8 calcium fluorescence, antagonist;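 active = inhibition above a per-plate cutoff, the mean inhibition of test compounds on that plate plus 3 SD, cut at about 49% in these data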
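Material: CHO RD-HGA16 cells bearing hTAAR1; compound dosing: one-point dosing, 3 µM nominal final; schedule: dye loading 75 min at 37 °C, then 30 min room temperature; measured by: calcium fluorescence with Fluo-8; control set: vehicle and agonist controls; replication: n of 1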
V1aR counter = V1a receptor agonism, counter-screen for OXTR agonists. P37288. CHO-V1R cells, Fluo-8 calcium fluorescence, agonist mode; 0% DMSO, 100% 3 nM vasopressin. activation, % at 3 µM. 0.25% of 320,000 active;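 active = activation above the mean activation of all tested compounds plus 3 SD, per screening run, cut at about 20% in these data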;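 also: signal is peak over basal fluorescence ratio across a 100 second FLIPR read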
Target sequence (P37288 whole entry, looked up): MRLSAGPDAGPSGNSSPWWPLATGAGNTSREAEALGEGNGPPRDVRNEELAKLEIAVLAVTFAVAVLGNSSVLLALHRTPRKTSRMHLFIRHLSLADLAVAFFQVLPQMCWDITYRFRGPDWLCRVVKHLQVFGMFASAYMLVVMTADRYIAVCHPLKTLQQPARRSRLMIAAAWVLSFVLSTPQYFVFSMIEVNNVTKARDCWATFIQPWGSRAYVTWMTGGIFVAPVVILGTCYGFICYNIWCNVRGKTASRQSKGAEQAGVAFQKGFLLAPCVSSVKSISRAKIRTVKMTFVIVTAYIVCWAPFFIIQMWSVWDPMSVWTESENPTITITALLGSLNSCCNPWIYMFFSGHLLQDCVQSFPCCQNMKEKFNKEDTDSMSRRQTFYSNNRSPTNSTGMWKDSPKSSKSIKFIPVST
V1aR agonist cf = confirmation of human vasopressin V1a receptor agonists; CHO-V1R cells, Fluo-8 calcium fluorescence, agonist; activation, % at 3 µM; shares compounds with V1aR counter; 20% of 180 active; AID 434964;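 active = average activation exceeds primary screen hit cutoff, cut at about 21% in these data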;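 also: peak over basal fluorescence ratio during a 100 s FLIPR read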
OXTR ag counter = activates oxytocin receptor in V1a agonist counter-screen | shares compounds with V1aR counter | CHO-OTR cells, Fluo-8 calcium fluorescence | activation, % at 3 µM | 10% of 180 active | AID 434969;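 active = mean activation over three repeats above the cutoff from the earlier oxytocin receptor agonist screen, cut at about 20% in these data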;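 also: peak over minimum fluorescence ratio within a 100 second FLIPR read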
TAAR1 ag confirm = confirmation of human TAAR1 agonists; shares compounds with TAAR1 agonist; CHO RD-HGA16 TAAR1, Fluo-8 calcium fluorescence; scaled: DMSO 0%, maximal phenethylamine 100%; activation, % at 3 µM; 82% of 2,400 active; AID 651783;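 active = activation above a cutoff set at the run's mean compound activation plus 3 SD, cut at about 39% in these data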
Ga16 nonsel ag = counter-screen for TAAR1 agonists: nonselective agonists in parental cells; shares compounds with TAAR1 agonist; CHO-Ga16 parental, Fluo-8 calcium fluorescence; normalized to maximal ATP response, DMSO zero; activation, % at 3 µM; 50% of 2,400 active;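 active = activation above the run cutoff, the mean activation over all tested wells plus 3 SD, cut at about 12% in these data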
TAAR1 desens = human TAAR1 agonist that also desensitizes the receptor; shares compounds with TAAR1 agonist; CHO RD-HGA16 hTAAR1, Fluo-8 calcium, beta-PEA response inhibition; inhibition, % at 3 µM; 46% of 2,400 active; AID 651951;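 active = inhibition above the run cutoff, the mean inhibition of all test compounds plus 3 SD, cut at about 49% in these data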;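 also: beta-PEA stimulus applied at its EC80; loss of beta-PEA calcium signal after compound pretreatment read as receptor desensitization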
Ga16 antag count = nonselective Ga16 antagonism, counter-screen. shares compounds with TAAR1 agonist. CHO-Ga16 ATP-induced calcium, Fluo-8 fluorescence. inhibition, % at 3 µM. 39% of 2,400 active. AID 651952;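 active = inhibition above the plate's mean compound inhibition plus 3 SD, computed per plate, cut at about 22% in these data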
Numbers stand for hits. Sampled rows, rich in hits. Any-hit rate of the full collection: about 2.3%.

CCOc1ccc(NC2=NCC(=O)N2CCc2ccccc2)cc1 was read as TAAR1 agonist 70, OXTR agonist inactive, OXTR potentiator inactive, TAAR1 antagonist inactive, V1aR counter 20, V1aR agonist cf inactive, OXTR ag counter inactive, TAAR1 ag confirm 81, Ga16 nonsel ag 42, TAAR1 desens 82 and Ga16 antag count 52.
For CN1CCN(C2=C(Cl)C(=O)c3ccccc3C2=O)CC1 the results were TAAR1 agonist inactive and TAAR1 antagonist inactive.
Cn1c2ccccc2c(=O)c2c(=O)n(C3CCCCC3)c(-c3cccs3)nc21 was read as TAAR1 agonist 54, OXTR agonist inactive, OXTR potentiator inactive, TAAR1 antagonist inactive, V1aR counter 21, V1aR agonist cf 51, OXTR ag counter 33, TAAR1 ag confirm 104, Ga16 nonsel ag 75, TAAR1 desens 61 and Ga16 antag count 22.
`COc1ccc(N2C(=O)CCC(C(=O)NCCCN3CCC(C)CC3)C2c2ccc(OC)c(OC)c2)cc1` (centres undefined) gave TAAR1 agonist inactive, OXTR agonist inactive, OXTR potentiator inactive, TAAR1 antagonist inactive and V1aR counter inactive.
Screening COc1cccc(-c2c(C(=O)N/N=C/c3ccsc3)nnn2-c2nonc2N)c1 returned TAAR1 agonist 128.8, OXTR agonist inactive, OXTR potentiator inactive, TAAR1 antagonist inactive, V1aR counter 25.1, V1aR agonist cf inactive, OXTR ag counter inactive, TAAR1 ag confirm 145.0, Ga16 nonsel ag 105.8, TAAR1 desens 72.2 and Ga16 antag count 29.1.
Screening CC(=O)Nc1ccc(OCCCN2CCC(C(O)(c3ccccc3)c3ccccc3)CC2)cc1 returned TAAR1 agonist inactive and TAAR1 antagonist inactive.
Screening COCCOC(=O)c1c(C)n(C)c2ccc(OC(=O)c3ccco3)cc12 returned TAAR1 agonist inactive, OXTR agonist inactive, OXTR potentiator inactive, TAAR1 antagonist inactive and V1aR counter inactive.
Screening Nc1c(C(=O)NCc2ccc3c(c2)OCO3)nnn1Cc1ccc(Br)cc1 returned TAAR1 agonist 65.5, OXTR agonist inactive, OXTR potentiator inactive, TAAR1 antagonist inactive, V1aR counter 36.5, V1aR agonist cf inactive, OXTR ag counter 23.1, TAAR1 ag confirm 101.9, Ga16 nonsel ag 46.5, TAAR1 desens 76.3 and Ga16 antag count 38.3.
For COc1ccc(Cc2nnc(N/N=C(\C)c3ccccc3)[nH]c2=O)cc1OC the results were TAAR1 agonist inactive, OXTR agonist inactive, OXTR potentiator inactive, TAAR1 antagonist inactive and V1aR counter inactive.
Screening COC(=O)C(NC(=O)c1ccccc1Cl)(Nc1ncc(S(=O)(=O)c2ccc([N+](=O)[O-])cc2)s1)C(F)(F)F (centres undefined) returned TAAR1 agonist 87.8, OXTR agonist inactive, OXTR potentiator inactive, TAAR1 antagonist inactive, V1aR counter 27.6, V1aR agonist cf inactive, OXTR ag counter inactive, TAAR1 ag confirm 57.2, Ga16 nonsel ag 26.8, TAAR1 desens inactive and Ga16 antag count 28.6.
O=C(c1ccc(C(F)(F)F)cc1)N1CCC(=O)N([C@H](COCc2ccc(C(F)(F)F)cc2)Cc2ccccc2)CC1 was read as TAAR1 agonist inactive and TAAR1 antagonist inactive.
